As a reminder, the zone of inhibition is the extent of the growth-free halo in a diffusion test.

Assay type in all cases: functional
Holding throughout (settings): read-out: Diameter of inhibition zone

The subject of test [1] is Staphylococcus aureus. Kind of test: Antibacterial activity against Staphylococcus aureus T-AQ 49/YF29 at 1000 ug/disk after 24 hrs by disk diffusion assay. The gist of the method:
(§1)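 Sterile 6 mm filter-paper disc bearing sample set in the centre of a Petri dish of 15 ml plate count agar. Overlaid with 3 ml soft nutrient agar (nutrient broth + 0.7% agar) seeded with 1% of a 16–18 h culture of the test strain. Read-out is the diameter of the growth-free zone around the disc.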
(In general: In agar diffusion tests the substance spreads into inoculated agar from a disc or well.)

Test [2] concerns Bacillus subtilis. Briefly: Antibacterial activity against Bacillus subtilis NCIB 3610 at 1000 ug/disk after 24 hrs by disk diffusion assay. In outline: as §1
For test [3], the system named is Enterococcus faecalis. Kind of test: Antibacterial activity against Streptococcus faecalis NCIB 775 at 1000 ug/disk after 24 hrs by disk diffusion assay. The gist of the method: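 Test material loaded onto 6 mm sterile filter-paper discs. Each disc sits at the centre of a plate of 15 ml plate count agar overlaid with 3 ml soft nutrient agar (nutrient broth + 0.7% agar) carrying 1% of a 16–18 h culture. Activity is read as the diameter of the no-growth zone around the disc.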

For test [4], the system named is Geobacillus stearothermophilus. Briefly: Antibacterial activity against Bacillus stearothermophilus NCA 1518 at 1000 ug/disk after 24 hrs by disk diffusion assay. In outline:
as §1

Test [5] has as its system Bacillus cereus. Kind of test: Antibacterial activity against Bacillus cereus NCIB 3329 at 500 ug/disk after 24 hrs by disk diffusion assay. The gist of the method: as §1

On to `CCCCCC/C=C\CCCCCCCC(=O)O` [PALMITOLEIC ACID], for which the zone of inhibition at 1000 µg/disc in test [1] was 22 mm; in test [2] it was 14 mm; in test [3], 20 mm; in test [4], 45 mm. Also, in test [5], the zone of inhibition at 500 µg/disc turned out to be 14 mm.

For the origin of these results see ChEMBL document CHEMBL1148178, “Dicranin, an antimicrobial and 15-lipoxygenase inhibitor from the moss Dicranum scoparium” (1993).
